Test results: ChEMBL document CHEMBL2169816, “Noncyclam tetraamines inhibit CXC chemokine receptor type 4 and target glioma-initiating cells” (J Med Chem, 2012)
Calls of active or inactive are those of the source. The calls are words filed in the database; no cut-off is given here.

What was measured:
[1] = tested on: MT4; assay: (§1) Cytotoxicity against human MT4 cells expressing CXCR4 after 5 days by MTT assay; type: cell-based; settings: mt4, 120 h, 120 h
Procedure, shortened: (§2)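 MT-4 cells, infected or not with HIV-1, exposed to a range of compound concentrations and left to proliferate for 5 days. Viable cells were counted by MTT colorimetric read-out. EC50 comes from protection against virus-induced cytopathic effect and CC50 from viability of uninfected cells.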

[2] = tested on: Human immunodeficiency virus 1; assay: Antiviral activity against HIV1 infected in MT4 cells expressing CXCR4 assessed as inhibition of virus-induced cytopathic effect after 5 days; type: functional, organism-based; procedure, shortened: as §2
[3] = tested on: CD44null; assay: Effect on human GBM2 cell differentiation assessed as increase in CD44null cells after 7 days by flow cytometric analysis; type: functional, cell-based
Procedure, shortened: (§3)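 Patient-derived GBM neurospheres were treated with 1 μM inhibitor for 7 days, then dissociated and blocked 15 min with 10 μg/mL human IgG. Staining was FITC anti-CD44 or IgG2b isotype, 20 min on ice in the dark, then PBS wash and propidium iodide to exclude dying cells. Flow cytometry gave CD44 null fraction and CD44 low/CD44 null ratio.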

[4] = tested on: CD44null; assay: Effect on human GBM1 cell differentiation assessed as increase in CD44null cells after 7 days by flow cytometric analysis; type: functional, cell-based; procedure, shortened: as §3
[5] = Cytotoxicity against human GBM1 assessed as cell viability after 7 days by trypan blue staining method in presence of CXCL12 relative to control; settings: GBM1 cells, read-out: Activity
Procedure, shortened: (§4)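 Dissociated neurospheres (acutase, 3 min) were counted and equal numbers seeded in triplicate per condition. Cells were treated or not with CXCR4 inhibitors (1 μM), with or without CXCL12. After 7 days cells were counted and viability expressed relative to untreated control.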

[6] = Cytotoxicity against human GBM1 assessed as cell viability after 7 days by trypan blue staining method relative to control; settings: GBM1 cells, read-out: Activity; procedure, shortened: as §4
[7] = (§5) Toxicity in iv dosed Hsd:ICR(CD-1) mouse measured up to 14 days; type: organism-based; settings: Hsd:ICR(CD-1), in vivo
Procedure, shortened: (§6)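 Single iv tail-vein injection in physiological saline (0.9% NaCl) to Hsd:ICR (CD-1) mice; groups of 4 (2 male, 2 female) at doses of 1, 2, 3, 3.5 and 4 mg/kg. Viability/mortality and clinical signs checked during first 30 min and at ~1, 2, 3, 5 h on day 1, then through days 2–15; 14-day observation; body weights recorded; necropsy of all animals.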

[8] = tested on: Mus musculus; assay: as §5; type: organism-based; settings: in vivo, 336 h; procedure, shortened: as §6
[9] = tested on: Mus musculus; assay: Toxicity in Hsd:ICR(CD-1) mouse assessed as mortality at 2 mg/kg, iv after 1 min; type: organism-based; design: dose 2 mg/kg, route intravenous; settings: in vivo; procedure, shortened: as §6
[10] = target: hERG (KCNH2) (Homo sapiens, UniProt Q12809); assay: Inhibition of human ERG expressed in CHOK1 cells at 10 uM after 5 mins by whole-cell patch clamp assay; type: cell-based; settings: CHO-K1 cells expressing human ERG
Chain of hERG (KCNH2) (Q12809 whole entry): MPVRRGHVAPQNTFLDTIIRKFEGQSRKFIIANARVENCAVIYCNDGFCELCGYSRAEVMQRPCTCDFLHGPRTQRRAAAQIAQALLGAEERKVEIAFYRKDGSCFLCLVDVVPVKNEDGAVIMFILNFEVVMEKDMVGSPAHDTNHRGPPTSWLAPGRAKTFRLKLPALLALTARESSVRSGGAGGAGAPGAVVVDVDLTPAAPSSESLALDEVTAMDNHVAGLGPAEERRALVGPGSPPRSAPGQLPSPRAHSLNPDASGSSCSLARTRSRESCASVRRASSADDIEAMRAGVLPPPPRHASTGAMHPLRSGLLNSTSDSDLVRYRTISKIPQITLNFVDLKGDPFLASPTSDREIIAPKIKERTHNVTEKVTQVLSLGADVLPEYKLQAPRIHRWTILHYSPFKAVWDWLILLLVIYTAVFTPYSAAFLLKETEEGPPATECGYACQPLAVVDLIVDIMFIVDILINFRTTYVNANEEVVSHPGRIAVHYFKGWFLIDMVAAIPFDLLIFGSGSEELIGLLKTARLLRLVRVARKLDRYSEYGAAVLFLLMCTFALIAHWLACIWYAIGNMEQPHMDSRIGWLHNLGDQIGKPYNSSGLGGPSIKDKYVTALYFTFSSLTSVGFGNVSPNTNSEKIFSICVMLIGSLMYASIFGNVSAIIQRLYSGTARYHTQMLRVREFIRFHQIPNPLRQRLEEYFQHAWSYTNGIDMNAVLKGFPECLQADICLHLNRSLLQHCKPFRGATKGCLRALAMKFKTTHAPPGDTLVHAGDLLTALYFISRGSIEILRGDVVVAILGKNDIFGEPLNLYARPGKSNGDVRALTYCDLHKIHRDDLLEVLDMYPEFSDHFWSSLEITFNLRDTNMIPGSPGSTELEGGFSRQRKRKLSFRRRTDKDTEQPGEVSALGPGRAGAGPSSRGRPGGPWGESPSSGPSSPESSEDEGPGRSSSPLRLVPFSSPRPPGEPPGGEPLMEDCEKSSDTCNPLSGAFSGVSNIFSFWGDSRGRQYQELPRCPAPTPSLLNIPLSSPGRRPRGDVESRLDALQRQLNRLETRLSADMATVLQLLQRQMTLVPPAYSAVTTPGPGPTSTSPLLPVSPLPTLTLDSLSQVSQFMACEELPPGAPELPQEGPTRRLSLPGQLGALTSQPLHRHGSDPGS
Procedure, shortened: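 hERG-expressing CHO-K1 cells were tested by automated whole-cell patch-clamp, measuring inhibition of tail current. Compound was applied cumulatively at 0.1, 1 and 10 μM, 5 min each at room temperature. E-4031 served as reference.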

[11] = target: T1, C-X-C chemokine receptor type 4 (Homo sapiens, UniProt P61073); assay: Antagonist activity at human recombinant CXCR4 expressed in CHO cells assessed as inhibition of SDF1a-induced electrical impedance by dielectric spectroscopic analysis; type: functional, cell-based
T1 sequence (P61073 whole entry): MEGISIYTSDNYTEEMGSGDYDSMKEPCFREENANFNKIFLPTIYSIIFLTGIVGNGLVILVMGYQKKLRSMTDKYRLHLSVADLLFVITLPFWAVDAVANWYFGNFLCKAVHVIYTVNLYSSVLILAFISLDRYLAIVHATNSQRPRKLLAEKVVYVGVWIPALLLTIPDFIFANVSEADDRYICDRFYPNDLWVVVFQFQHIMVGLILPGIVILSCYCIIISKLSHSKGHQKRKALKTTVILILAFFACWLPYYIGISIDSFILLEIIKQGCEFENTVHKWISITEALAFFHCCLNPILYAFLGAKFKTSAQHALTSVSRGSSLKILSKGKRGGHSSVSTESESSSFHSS
Procedure, shortened: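 CHO cells expressing recombinant human CXCR4. Antagonist mode: SDF-1a stimulant at 1 nM. Cellular impedance was read by cellular dielectric spectroscopy after incubation at 28 °C. Reference antagonist MIP-II was included. IC50 and KB were derived from concentration–response curves.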

[12] = as §1; type: cell-based; settings: MT4 cells expressing CXCR4; procedure, shortened: as §2
[13] = target: T1, C-X-C chemokine receptor type 4; settings: GBM2, 1 uM
[14] = target: T1, C-X-C chemokine receptor type 4; settings: GBM2, 0.1 uM
[15] = target: T1, C-X-C chemokine receptor type 4; settings: GBM2, 1 uM; remark: listed apart in the source
[16] = target: T1, C-X-C chemokine receptor type 4; settings: GBM2, 0.1 uM; remark: listed apart in the source
[17] = target: T1, C-X-C chemokine receptor type 4; settings: GBM2, 1 uM; remark: listed apart in the source
[18] = tested on: Mus musculus; assay: Toxicity in Hsd:ICR(CD-1) mouse assessed as mortality at 3 mg/kg, iv after 1 min; type: organism-based; design: dose 3 mg/kg, route intravenous; settings: in vivo; procedure, shortened: as §6
[19] = target: Voltage-gated inwardly rectifying potassium channel KCNH2 (Homo sapiens, UniProt Q12809); assay: Inhibition of human ERG expressed in CHOK1 cells after 5 mins by whole-cell patch clamp assay; type: cell-based, CHO-K1
Chain of Voltage-gated inwardly rectifying potassium channel KCNH2 (Q12809 whole entry): as the sequence (Q12809 whole entry) above

[20] = target: T1, C-X-C chemokine receptor type 4; settings: GBM2, 1 uM; remark: listed apart in the source
[21] = target: T1, C-X-C chemokine receptor type 4; settings: GBM2, 0.1 uM; remark: listed apart in the source
[22] = target: T1, C-X-C chemokine receptor type 4; settings: GBM2, 1 uM; remark: listed apart in the source
[23] = target: T1, C-X-C chemokine receptor type 4; settings: GBM2, 1 uM; remark: listed apart in the source
[24] = tested on: Mus musculus; assay: Toxicity in Hsd:ICR(CD-1) mouse assessed as mortality at 2.5 mg/kg, iv after 1 min; type: organism-based; design: dose 2.5 mg/kg, route intravenous; settings: in vivo
[25] = tested on: GBM1; assay: Effect on human GBM1 cell differentiation xenografted in NOD-SCID mouse assessed as decrease in tumor number incubated for 7 days prior to xenografting measured after 40 days by MRI scanning analysis relative to control; type: functional, cell-based
Procedure, shortened: (§7)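 GBM1 neurospheres were pretreated in culture for 7 days, then dissociated, counted and checked for viability by trypan blue. 100.000 live cells were stereotactically injected into the right corpus striatum of 9-week-old NOD-SCID mice. At 40 days, contrast MRI (gadolinium-DTPA 0.25 mmol/kg ip) covered the whole brain and tumor volume was quantified.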

[26] = tested on: GBM1; assay: Effect on human GBM1 cell differentiation xenografted in NOD-SCID mouse assessed as decrease in tumor size incubated for 7 days prior to xenografting measured after 40 days by MRI scanning analysis relative to control; type: functional, cell-based; procedure, shortened: as §7
[27] = Human immunodeficiency virus 1, MT4, 120 h

| Structure (SMILES) | Activity [3] | Activity [4] | viability at 168 h [5] | viability at 168 h [6] | MTD at 336 h [7] | MLC [8] | IC50 [11] | CC50 at 120 h [12] | EC50 [2, 27] | inhibition [14] | inhibition [15] | inhibition [16] | inhibition [17] | other results |
| --- | --- | --- | --- | --- | --- | --- | --- | --- | --- | --- | --- | --- | --- | --- |
| CC1CCCCN1CCCNCc1ccc(CNCCCN2CCCCC2C)cc1 (mixture of isomers; 1) | – | – | – | – | – | – | – | – | – | – | – | – | – | CC50 [1]: > 25 µg/mL; EC50 ([2]; mt4): 19 nM |
| C[C@H]1CCCCN1CCCNCc1ccc(CNCCCN2CCCC[C@@H]2C)cc1.Cl | Active | Active | > 80% | > 80% | 1.5 mg/kg | 2 mg/kg | 1100 nM | > 44000 nM | 137 nM | inactive | inactive | inactive | inactive | Activity [9]: Toxic; inhibition at 5 min, 10 µM [10]: < 25%; inhibition [13]: Active |
| C[C@@H]1CCCCN1CCCNCc1ccc(CNCCCN2CCCC[C@@H]2C)cc1.Cl (mixture of isomers) | Active | Active | > 80% | > 80% | 2.5 mg/kg | 3 mg/kg | 790 nM | 26000 nM | 139 nM | inactive | Active | inactive | Active | Activity [18]: Toxic; IC50 [19]: > 100000 nM; inhibition [20]: Active; inhibition [21]: inactive; inhibition [22]: Active; inhibition [23]: inactive |
| C[C@@H]1CCCCN1CCCNCc1ccc(CNCCCN2CCCC[C@H]2C)cc1.Cl | – | – | > 80% | > 80% | – | – | 350 nM | > 44000 nM | 125 nM | – | – | – | – | Activity [24]: Toxic; IC50 [19]: > 100000 nM |
| C[C@@H]1CCCCN1CCCNCc1ccc(CNCCCN2CCCC[C@H]2C)cc1 [listing 1 of 2 here] | Active | Active | – | – | – | – | – | – | – | inactive | inactive | inactive | inactive | – |
| C[C@@H]1CCCCN1CCCNCc1ccc(CNCCCN2CCCC[C@H]2C)cc1 [listing 2 of 2 here] | – | – | – | – | 2 mg/kg | 2.5 mg/kg | – | – | – | – | – | – | – | – |
| CC1CCCCN1CCCNCc1ccc(CNCCCN2CCCCC2C)cc1 (mixture of isomers; 11) [listing 1 of 2 here] | Active | Active | – | – | – | – | – | – | – | – | – | – | – | Activity [25]: Active; Activity [26]: Active |
| CC1CCCCN1CCCNCc1ccc(CNCCCN2CCCCC2C)cc1 (mixture of isomers; 11) [listing 2 of 2 here] | – | – | – | – | – | – | – | – | – | – | – | – | – | CC50 ([1]; read-out: CC50): > 44000 nM; EC50 ([2]; mt4): 130 nM |
